Assay outcomes deposited in PubChem by several laboratories.
PP1 inh = PP1-alpha phosphatase inhibitors, primary screen, counter-screen for PP5 inhibitor project, biochemical, fluorescence, OMFP substrate, single point; purified PP1alpha; inhibition, % at 6.7 µM; 0.9% of 320,000 active; AID 2235, 2010;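 active means inhibition above the mean inhibition of all tested compounds plus 3 SD, computed separately for each screening campaign, cut at about 15% in these data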
Rpn11 block = Rpn11 (PSMD14) deubiquitinase inhibitors, primary screen, biochemical, fluorescence polarization, uHTS; human 26S proteasome, Ub4-pepOG fluorescence polarization; 20S core pre-blocked with epoxomicin; 26S proteasome non-ATPase regulatory subunit 14 (Homo sapiens), O00487; 0.59% of 360,000 active; inhibition, % at 20 µM; AID 588493, 2011;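 active means inhibition at 20 µM, scaled to each plate's controls, above about 33%, limit read from the data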
TPT1 inh = Candida albicans TPT1 enzyme inhibitors, primary screen, biochemical, fluorescence polarization. tRNA 2'-phosphotransferase TPT1 (Candida albicans SC5314). recombinant caTPT1, FP RNA substrate dephosphorylation. inhibition, % at 5 µM. 0.81% of 300,000 active. AID 1962, 2009;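 active means inhibition above the mean of all tested compounds plus 3 SD, set per screening campaign, cut at about 24% in these data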;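 further: plate controls were DMSO alone for no effect and ferristatin control at 100 nM for full effect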
NadD block = inhibitors of S. aureus NadD, primary screen, biochemical, colorimetric, uHTS; Nicotinate-nucleotide adenylyltransferase NadD (Staphylococcus aureus N315); purified NadD enzyme, colorimetric absorbance read-out; inhibition, % at 20 µM; 0.78% of 360,000 active; AID 602399, 2012; in the data active means inhibition above about 26%
HNF4A DNA FP = change in binding of human HNF4A to DNA, primary screen, biochemical, fluorescence polarization, FITC-DNA; AID 1224865, 2016; 1 h; 0.3% of 360,000 active; activity change, % at 10 µM; Hepatocyte nuclear factor 4-alpha (Homo sapiens), P41235; in the data active means activity change above about 30%, passing the limit was not always enough
Target sequence (P41235 whole entry, looked up): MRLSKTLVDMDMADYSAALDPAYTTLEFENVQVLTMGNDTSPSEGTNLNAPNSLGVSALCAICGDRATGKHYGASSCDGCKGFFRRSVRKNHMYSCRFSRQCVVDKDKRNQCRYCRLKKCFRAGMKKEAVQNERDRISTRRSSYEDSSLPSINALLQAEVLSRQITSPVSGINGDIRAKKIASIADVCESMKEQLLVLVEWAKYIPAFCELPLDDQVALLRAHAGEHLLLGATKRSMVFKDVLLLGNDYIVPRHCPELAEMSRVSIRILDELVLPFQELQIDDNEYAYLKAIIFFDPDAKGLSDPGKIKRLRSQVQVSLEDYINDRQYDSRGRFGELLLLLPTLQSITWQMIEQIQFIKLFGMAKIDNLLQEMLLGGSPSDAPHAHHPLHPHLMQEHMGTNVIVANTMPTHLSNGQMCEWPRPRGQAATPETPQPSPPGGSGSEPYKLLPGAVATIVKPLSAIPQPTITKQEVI
CSN inh = inhibitors of CSN-mediated cullin deneddylation, primary screen, biochemical, fluorescence polarization, uHTS | COP9 signalosome complex subunit 5 (Homo sapiens), Q92905 | Purified CSN, SCF-Nedd8-OG deneddylation | inhibition, % at 12.5 µM | 0.38% of 360,000 active;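 active means pattern-corrected inhibition above about 35%, with an unprinted fluorescence ratio check between 0.5 and 1.5, limit read from the data, passing the limit was not always enough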;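 further: 0% = enzyme with substrate and 100% = substrate without enzyme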
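Material: purified human Csn5 enzyme expressed in HEK293T cells / Medium: Tris buffer pH 7.5, NaCl, DTT, Tween-20, trehalose, ovalbumin / Compound dosing: 12.5 µM single point / Schedule: 90 min incubation of compound, enzyme and substrate at room temperature / Signal: fluorescence polarization of the substrate / Control set: no-enzyme wells high, enzyme-with-substrate wells low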
NadD conf = inhibitors of S. aureus NadD, confirmation, biochemical, colorimetric, single concentration; 13% of 2,000 active; AID 624309, 2012; shares compounds with NadD block; inhibition, % at 20 µM; purified S. aureus NadD, colorimetric enzyme assay; in the data active means inhibition mostly above about 42%, no sharp cut-off; inactive means mostly below about 42%
Numbers without * were called inactive; nt = no result shown. Rows were chosen to be rich in hits. Some 2.7% of all compounds tested hit in one or more screens of this group.

SMILES	PP1 inh	Rpn11 block	TPT1 inh	NadD block	HNF4A DNA FP	CSN inh	NadD conf
Cc1ccc(NC(=O)/C(=C/c2cccc([N+](=O)[O-])c2)NC(=O)C2CCCCC2)cc1	5	-2	-2	3	-2	-5	nt
Cc1ccc(NC(=O)Cn2c(O)c(N=NC(=O)c3cc([N+](=O)[O-])ccc3O)c3ccccc32)cc1	-1	nt	1	nt	nt	nt	nt
COc1cccc(NC(=O)CN(C)CC(=O)Nc2ccc(C)c(S(=O)(=O)N3CCOCC3)c2)c1	nt	-5	nt	9	3	2	nt
c1ccc(Nc2nc(-c3ccccc3)ns2)cc1	-1	-2	-2	-7	0	2	nt
Cc1nn(CC(=O)N2CCCC2)c(=O)c2cc3cc(F)ccc3n12	-3	-4	-2	2	0	-2	nt
Cc1cccc(N2CCN(c3ccc4cc(S(=O)(=O)N5CCCCC5)ccc4n3)CC2)c1C	-3	0	1	29*	4	0	21
CC(C)c1ccc(Nc2nnc(SCC(=O)Nc3ncc(S(=O)(=O)c4ccc([N+](=O)[O-])cc4)s3)s2)cc1	-1	1	-3	36*	2	2	9
COc1ccc(N(CC(=O)N/N=C/c2ccc(-c3ccc([N+](=O)[O-])cc3)o2)S(=O)(=O)c2ccc(C)cc2)cc1	0	nt	5	42*	35	28	5
O=C(c1cccs1)N1C[C@H](O)[C@@H](n2cc(C3CC3)nn2)C[C@@H]1c1ccccc1	nt	3	nt	-1	5	3	nt
Cc1ccc(S(=O)(=O)N2[C@H](CC(=O)OCc3ccccc3)OC[C@@H]2C)cc1	nt	nt	nt	nt	-3	-4	nt
O=C(CN1c2ccccc2Sc2ccccc21)NNC(=S)Nc1ccc(Cl)cc1Cl	20*	-3	-7	37*	0	-4	51*
COc1ccccc1C(=O)Nc1ccc(N2CCCCC2)cc1	-3	14	-1	3	9	7	nt
Cc1noc(C)c1S(=O)(=O)NC(=O)C1(C)CCN1C(=O)C1(c2ccc(Cl)cc2)CCC1 (centres undefined)	nt	-9	nt	3	0	-7	nt
COc1ccccc1/C=C1/SC(=O)N(CCC(=O)Nc2ccc(S(=O)(=O)Nc3nccs3)cc2)C1=O	7	6	-5	56*	2	1	33
CS(=O)(=O)c1sc2nc(-c3cccs3)cc(-c3ccccc3)c2c1N	2	12	5	74*	6	-2	14
COC(=O)c1sc(NC(=O)c2cc(-c3ccccc3)nc3ccccc23)c(C#N)c1C	0	7	-2	21	2	4	nt
CCOC1=C2CN(S(=O)(=O)c3ccc(C)cc3)[C@H](c3ccccc3)C[C@@H]2N(S(=O)(=O)c2ccc(C)cc2)[C@H](c2ccccc2)C1	nt	4	nt	5	3	-5	nt
Cc1ccccc1NS(=O)(=O)c1nnc(NC(=O)c2ccccc2C)s1	3	-6	-5	-6	-3	-2	nt
Cc1cc2c(N)cccc2nn1	1	-56	-5	37*	-51	-30	0
Cc1cc(C)cc(C(O)c2ncc(-c3ccc(C(F)(F)F)cc3)[nH]2)c1 (centres undefined)	nt	5	nt	0	4	-6	nt
COc1ccc(-c2oc3c(OC)c(OC)c(OC)c(O)c3c(=O)c2OC)cc1OC	-2	0	4	6	-1	7	nt
Cc1ccccc1C(C)NC(=O)COC(=O)Cn1cc(C(F)(F)F)ccc1=O (centres undefined)	-4	4	nt	-4	-1	-5	nt
Cc1nn(C)c(C)c1NC(=S)Nc1ccc(S(=O)(=O)Nc2ncccn2)cc1	-1	-3	-2	4	-2	1	nt
COc1ccccc1-n1cc2c([N+](=O)[O-])cc([N+](=O)[O-])cc2n1	4	4	-3	-4	0	-1	nt
COc1ccc(S(=O)(=O)N2CCCC2CNC(=O)C(=O)NCc2ccc(C)cc2)cc1 (centres undefined)	-3	-2	-2	-5	3	-1	nt
SMILES	PP1 inh	Rpn11 block	TPT1 inh	NadD block	HNF4A DNA FP	CSN inh	NadD conf
Cc1c(C(=O)N2CCCCC2CCN2CCCC2=O)oc2c(F)cccc12 (centres undefined)	-7	-2	1	-3	-3	4	nt
CCOc1ccc(S(=O)(=O)N2CCOCC2)cc1NC(=O)CSCc1c(C)noc1C	-3	8	2	4	3	1	nt
O=C(COC(=O)c1cc(Cl)nc(Cl)c1)Nc1ccc(Cl)c(S(=O)(=O)N2CCOCC2)c1	nt	-3	nt	-1	0	0	nt
CC1(c2ccccc2)CC(C)(C)n2c(O)c(C3=NC(=S)NC3=O)c3cccc1c32 (centres undefined)	6	-13	0	33*	-5	-5	-1
NC(CSC1(c2ccc(Cl)cc2)c2ccccc2-c2ccccc21)C(=O)O (centres undefined)	nt	10	nt	41*	-4	-2	57*
CCOc1ccc(C2=C(C=Nc3c(C)n(C)n(-c4ccccc4)c3=O)C(c3ccc(F)cc3)c3ccccc3O2)cc1 (centres undefined)	-1	6	5	46*	5	0	14
Cc1ccccc1-c1cc(C(=O)Nc2sc(C(=O)OC(C)C)c(C)c2C#N)c2ccccc2n1	-4	24	3	74*	3	3	27
Cc1cccc(N2CCN(C(=O)CCCn3c(=S)[nH]c4cc5c(cc4c3=O)OCO5)CC2)c1C	12	3	2	56*	4	1	14
CCCCN1C2=C(C(=O)CCC2)C(c2ccc(Cl)c(Cl)c2)C2=C1c1ccccc1C2=O (centres undefined)	-4	-43	-18	32*	-8	2	8
O=C1O[C@H]([C@@H](O)CO)C(O)=C1O	0	-4	-5	35*	-2	-5	2
CN(C(=O)c1cccc(NC(=O)Cc2ccc(NC(=O)C3CCCN(S(=O)(=O)c4cccc([N+](=O)[O-])c4)C3)cc2)c1)C1CCC1 (centres undefined)	nt	8	nt	16	2	-4	nt
COc1ccccc1CNC(=O)/C=C/c1ccc(Br)o1	2	-28	2	32*	-52	34	30
